# IMP-1 inh – inhibitors of Pseudomonas aeruginosa IMP-1 metallo-beta-lactamase; 290,000 tested, 0.45% active; purified IMP-1, nitrocefin hydrolysis, epi-absorbance fluorescence; inhibition, % at 5.6 µM;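 active means inhibition above the mean plus 3 SD of all compounds in the same screening run, cut at about 4.5% in these data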;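 further: 0% = IMP-1 with DMSO and 100% = DMSO wells lacking enzyme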
#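 System – purified recombinant IMP-1 beta-lactamase · Input – IMP-1 dispensed at 0.2 nM · Timing – 15 min preincubation plus 25 min reaction at 25 °C · Signal – Epi-absorbance fluorescence, 480 nm excitation, 530 nm emission · Measure – percent IMP-1 inhibition derived from blank-referenced optical density · Controls – Enzyme-plus-DMSO low control, enzyme-free DMSO high control · Replication – singlicate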
# VIM-2 inh – blocks Pseudomonas aeruginosa VIM-2 metallo-beta-lactamase; purified VIM-2, nitrocefin hydrolysis, epi-absorbance fluorescence; inhibition, % at 5.6 µM; 290,000 tested, 0.89% active;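 active means inhibition above the mean of all tested compounds plus 3 SD, cutoff set per screening run, cut at about 7.5% in these data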;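 further: red hydrolysis product quenches plate fluorescence so inhibitors raise well fluorescence; 0% = enzyme with DMSO and 100% = DMSO without enzyme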
# Mdm2-MdmX inh – disrupts the human Mdm2-MdmX interaction; AID 485346; inhibition, % at 8 µM; SaOS-2 split-luciferase Mdm2/MdmX complementation, luminescence; 330,000 tested, 3% active;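 active means inhibition of at least 50% at 8 µM in the primary screen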
# aSyn UTR inh – MLPCN primary screen, SNCA 5' untranslated region | alpha-synuclein 5'UTR reporter, inhibitor activity | inhibition, % (tested at 7.5 µM) | 300,000 tested, 0.82% active | AID 1813; in the data active means inhibition above about 60%;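 further: H4 neuroglioblastoma cells stably carrying SNCA 5'UTR luciferase fusion; 0% = DMSO wells and 100% = positive control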
# Jurkat NFkB inh – lowers PMA/ionomycin-induced NF-kB signal in Jurkat cells; PMA/ionomycin-induced NF-kB luciferase reporter, luminescence; inhibition, % at 4 µM; 330,000 tested, 0.53% active; in the data active means inhibition above about 50%
# 697 NFkB inh – lowers PMA/ionomycin-induced NF-kB signal in 697 B cells; 697 B-cell NF-kB luciferase reporter, 16 h; inhibition, % at 4 µM; 330,000 tested, 0.33% active; AID 435022; in the data active means inhibition above about 35%
# Jurkat NFkB conf – lowers PMA/ionomycin-induced NF-kB signal in Jurkat cells. Jurkat NF-kB luciferase, 16 h. inhibition, % at 4 µM. shares compounds with Jurkat NFkB inh. 2,700 tested, 27% active;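 active means inhibition reaching about 45% at 4 µM in either replicate, limit read from the data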;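 further: plate controls were PMA/ionomycin stimulated DMSO wells for no effect and unstimulated DMSO wells for full effect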
# 697 NFkB conf – inhibitors of the PMA/ionomycin-induced NF-kB reporter in 697 B cells, retest. shares compounds with 697 NFkB inh. 697 B-cell NF-kB luciferase, 16 h. inhibition, % at 4 µM. 2,000 tested, 35% active. AID 449746; in the data active means inhibition mostly above about 28%, no sharp cut-off; inactive means mostly below about 22%
# Mdm2-MdmX conf – human Mdm2/MdmX binding inhibition, confirmed; shares compounds with Mdm2-MdmX inh; 10,000 tested, 55% active; inhibition, % at 8 µM; luminescent assay; in the data active means inhibition above about 40%
# Full FLuc ctr – full-length luciferase inhibition in Mdm2/MdmX counter-screen; AID 504607; inhibition, % at 8 µM; 6,200 tested, 77% active; shares compounds with Mdm2-MdmX inh; SaOS-2 full-length luciferase counterscreen, luminescence;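 active means mean inhibition at 8 µM reaching about 37%, which flags the compound as non-specific, limit read from the data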;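 further: p53-null SaOS-2 cells with luciferase driven by a doxycycline-inducible promoter; compound on cells about two nights before reading with doxycycline added after day one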
# The depositor's hits bear a star; . = no result given. This is a sample that favours compounds with a hit; in the whole collection about 4.7% have one here.
SMILES,IMP-1 inh,VIM-2 inh,Mdm2-MdmX inh,aSyn UTR inh,Jurkat NFkB inh,697 NFkB inh,Jurkat NFkB conf,Mdm2-MdmX conf,Full FLuc ctr,others
Cc1ccc(-c2noc(CCCC(=O)NCC3CCCO3)n2)cc1 (configuration not stated),-1,-1,-4,21,6,21,.,.,.,
Oc1ccccc1C=Nc1ccccc1-c1nc2ccccc2[nH]1,-2,-3,-12,-123,-40,-268,.,.,.,697 NFkB conf=-81
C=CC[N+](C)(C)CCN1C(=O)C2C(c3ccccc3)C=CC(c3ccccc3)C2C1=O (configuration not stated),3,2,8,-4,-7,15,.,.,.,
COc1cc(/C=C2\CC(C(C)(C)C)C/C(=C\c3cc(OC)c(OC)c(OC)c3)C2=O)cc(OC)c1OC (configuration not stated),-2,-2,97*,80*,90*,-222,-14,99*,55*,
COc1ccc2c(c1)C(=O)N1[C@H]3c4cc(Br)ccc4OC[C@@H]3[C@H](c3ccccc3)[C@]1(C)C(=O)N2,.,.,64*,.,52*,31,53*,63*,37*,
CCCNC(=O)c1nnsc1S(=O)c1ccc(Cl)cc1 (configuration not stated),-2,-3,97*,-54,59*,2,17,100*,2,
O=C(Nc1ccc(N2CCN(c3ccc(O)cc3)CC2)cc1)Oc1ccccc1,-3,5,6,11,5,-10,.,.,.,
COc1ccc(CCNC(=O)c2cc3c(=O)n(C)c4ccccc4c3n2C)cc1OC,-3,-1,38,44,0,25,.,.,.,
CCOc1ccccc1NC(=O)c1cccc(NC(=O)c2ccco2)c1,-2,-3,62*,-185,57*,-35,31,67*,64*,
CCC1(c2ccc(F)cc2)NC(=O)N(CC(=O)Nc2ccc(-c3nc4ccc(C)cc4s3)cc2)C1=O (configuration not stated),-1,0,-103,-201,-186,-178,-82,.,.,
CCOC(=O)C1=NN(c2cccc(Cl)c2)C2=NC(C)=C(C(=O)OC)C(c3cccs3)N12 (configuration not stated),-3,-2,8,9,-14,-6,.,.,.,
CCCCn1cnc2c(sc3nc4c(cc32)CSC(C)(C)C4)c1=O,-4,-4,-92,-104,-150,-130,-78,.,.,
Cc1ccc(C(=O)Nc2cnc3ccccc3c2)cc1,-4,-3,82*,103*,59*,-304,73*,-2,.,697 NFkB conf=-222
COc1ccc(OC)c(Nc2cc(C)nc3ccc(C)cc23)c1,.,.,68*,63*,62*,-56,15,58*,48*,
COc1ccc(C(NC(=O)C(C)C)c2ccc3cccnc3c2O)cc1 (configuration not stated),-3,-4,77*,79*,61*,-22,65*,83*,29,
Clc1ccc(-c2cn3ccccc3n2)cc1,-1,0,-82,-5,-177,-290,-114,.,.,697 NFkB conf=-248
CC(C)(C)NC(=O)NC(=O)COc1ccc(Br)cc1Br,0,0,-162,-32,-210,-201,-101,.,.,
COc1ccc(N/C=C/C(=O)c2ccc(C)cc2)c([N+](=O)[O-])c1,-3,0,-19,-13,-179,-191,-84,.,.,
COc1ccccc1/C=N/N1C(=O)C(CC(=O)Nc2ccc([N+](=O)[O-])cc2OC)SC1=Nc1cccc(C)c1C (configuration not stated),-4,-3,65*,50,69*,-101,22,47*,78*,
CCn1c(-c2nn(C)c(C)c2Cl)n[nH]c1=S,-4,2,7,18,13,8,.,.,.,
COc1cc(CNc2ncc(-c3ccc(Br)cc3)n2C)cc(OC)c1OC,-3,-2,27,-10,13,8,.,.,.,
Cc1ccc(-c2cc(C(F)F)n3ncc(C(=O)N4CCc5ccccc54)c3n2)cc1,-4,-4,61*,25,61*,-46,47*,64*,57*,

# Assay outcomes (PubChem)
